Results on 3 compounds are retold here after paper PMC3809117 (AIDS (London, England), 2009).

The test system of one series is HIV LTR in J89 cells. Briefly: LTR-driven GFP expression in J89 cells by flow cytometry. It counts as cell-based. The note with it: overnight incubation with HDACi. An outline of the steps:
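Latently infected Jurkat line carrying EGFP as a reporter of Tat-driven HIV LTR expression, grown in RPMI 1640 with 10% FBS at 37°C, 5% CO2. Cells were PBS-washed, exposed overnight to inhibitor, then fixed in PBS with 2% paraformaldehyde. Live cells were gated, with two-parameter analysis to separate GFP from background. From 10 000 events, %GFP+ was reported as mean ± SE of three independent experiments.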
In general terms: In flow cytometry, cells or beads pass a laser one at a time.

For a further series, the system named is J89 cells. Briefly: MTT cytotoxicity/proliferation assay in J89 cells. In kind it is cell-based. Conditions: 24 h, at concentrations used to induce LTR expression. The procedure, abridged:
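Cells were washed in PBS and incubated 24 h across a range of inhibitor concentrations, then assayed with an MTT proliferation kit. Percent proliferating cells was calculated relative to cells in drug-free medium. Run in triplicate.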

In series [1] the test system is latent HIV in resting CD4+ T cells. It counts as cell-based, HIV-1. Conditions: resting CD4+ T cells of aviremic patients on ART, 24 h exposure, compared to PHA. An outline of the steps:
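Resting CD4+ T cells came from leukapheresis by negative selection, from patients with plasma RNA <50 copies/ml. Cells were plated at 2.5, 0.5 or 0.1 million per well and exposed to drug for 24 h. PHA comparator: 1 µg/ml PHA-L, five-fold irradiated allogeneic PBMCs and 20 U/ml IL-2. Cells were then washed and co-cultured with CD8-depleted PBMC. p24 ELISA was read on days 15 and 19, and IUPM derived by maximum likelihood.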

For the next series, the system named is HDACs. The note with it: HDAC isoforms inhibited; cited from earlier work.
The test system of series [2] is latent HIV in resting CD4+ T cells. Conditions: cited from earlier work.

`CCC(=O)CCCCC[C@@H]1NC(=O)[C@H]2CCCCN2C(=O)[C@H]([C@@H](C)CC)NC(=O)[C@H](Cc2cn(OC)c3ccccc23)NC1=O` [Apicidin, apicidin]: in the series with HIV LTR in J89 cells, the “LTR activation (LTR-driven GFP expression)” value is given as “induced LTR activation”. Also, the “cell proliferation (MTT)” value with J89 cells is “slightly antiproliferative”. In addition, in series [1], the “induction of virus outgrowth (recovery of replication-competent HIV)” value was “suboptimal”. Also, the Selectivity result in the series on HDACs is “HDAC1, 2, 3”.

Take `O=C(CCCCCCC(=O)Nc1ccccc1)NO` [SAHA, suberoylanilide hydroxamic acid]: the “viral outgrowth from resting CD4+ T cells of aviremic HIV-infected individuals on ART” value in series [2] is “induce viral outgrowth”.

Turning to `CCCC(CCC)C(=O)O` [VPA, valproic acid], the “LTR activation (LTR-driven GFP expression)” value in the series with HIV LTR in J89 cells is given as “effectively induced LTR expression”. Also, in the series with J89 cells, the “cell proliferation (MTT)” value is recorded as “did not perturb cell proliferation”. In addition, the “induction of virus outgrowth (recovery of replication-competent HIV)” value in series [1] is “effective at inducing virus”. In series [2], the “viral outgrowth from resting CD4+ T cells of aviremic HIV-infected individuals on ART” value is on record as “induce viral outgrowth”.
